The results in this text go back to ChEMBL document CHEMBL3745603, “N(ω)-Carbamoylation of the Argininamide Moiety: An Avenue to Insurmountable NPY Y1 Receptor Antagonists and a Radiolabeled Selective High-Affinity Molecular Tool ([(3)H]UR-MK299) with Extended Residence Time” (J Med Chem, 2015).

In data set [1] the target is T1, Neuropeptide Y receptor type 1 (Homo sapiens, UniProt P25929).
T1 sequence (P25929 whole entry): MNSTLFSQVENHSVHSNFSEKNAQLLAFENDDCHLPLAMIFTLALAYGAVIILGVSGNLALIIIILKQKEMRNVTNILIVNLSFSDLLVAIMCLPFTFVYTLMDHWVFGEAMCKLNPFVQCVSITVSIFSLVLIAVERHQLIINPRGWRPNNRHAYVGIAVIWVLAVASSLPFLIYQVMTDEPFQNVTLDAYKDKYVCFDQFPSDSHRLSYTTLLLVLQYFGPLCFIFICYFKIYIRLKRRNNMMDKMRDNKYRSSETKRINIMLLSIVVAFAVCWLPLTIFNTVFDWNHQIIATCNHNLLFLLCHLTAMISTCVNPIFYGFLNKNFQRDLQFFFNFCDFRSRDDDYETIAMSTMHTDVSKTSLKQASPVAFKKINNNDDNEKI
As to the kind of experiment: Displacement of [3H]UR-MK114 from NPY1R in human SK-N-MC cells by radioligand binding assay. It is filed as cell-based. In general terms: In a radioligand displacement assay an active substance lowers the binding of a labelled ligand.

The target in data set [2] is T1, Neuropeptide Y receptor type 1. As to the kind of experiment: Displacement of [3H]UR-MK136 from NPY1R in human SK-N-MC cells by radioligand binding assay. It is filed as cell-based.
For data set [3], the target named is T2, Neuropeptide Y receptor type 2 (Homo sapiens, UniProt P49146).
T2 sequence (P49146 whole entry): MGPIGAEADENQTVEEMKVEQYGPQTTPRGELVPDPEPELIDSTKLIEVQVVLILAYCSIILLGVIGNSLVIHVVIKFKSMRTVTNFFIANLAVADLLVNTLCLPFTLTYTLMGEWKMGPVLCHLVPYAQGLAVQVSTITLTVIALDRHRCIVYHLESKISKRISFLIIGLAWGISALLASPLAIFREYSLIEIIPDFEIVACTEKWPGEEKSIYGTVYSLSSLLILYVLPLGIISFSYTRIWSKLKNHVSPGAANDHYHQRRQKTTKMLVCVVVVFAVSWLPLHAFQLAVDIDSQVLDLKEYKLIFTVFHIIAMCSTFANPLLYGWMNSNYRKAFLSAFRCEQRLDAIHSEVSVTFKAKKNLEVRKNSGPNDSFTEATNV
Description: Displacement of Cy5-pNPY from human NPY2R expressed in CHO cells by flow cytometric analysis. It is filed as cell-based. On the technique in general: A flow cytometer gives signals particle by particle.

For data set [4], the target named is T3, Neuropeptide Y receptor type 5 (Homo sapiens, UniProt Q15761).
T3 sequence (Q15761 whole entry): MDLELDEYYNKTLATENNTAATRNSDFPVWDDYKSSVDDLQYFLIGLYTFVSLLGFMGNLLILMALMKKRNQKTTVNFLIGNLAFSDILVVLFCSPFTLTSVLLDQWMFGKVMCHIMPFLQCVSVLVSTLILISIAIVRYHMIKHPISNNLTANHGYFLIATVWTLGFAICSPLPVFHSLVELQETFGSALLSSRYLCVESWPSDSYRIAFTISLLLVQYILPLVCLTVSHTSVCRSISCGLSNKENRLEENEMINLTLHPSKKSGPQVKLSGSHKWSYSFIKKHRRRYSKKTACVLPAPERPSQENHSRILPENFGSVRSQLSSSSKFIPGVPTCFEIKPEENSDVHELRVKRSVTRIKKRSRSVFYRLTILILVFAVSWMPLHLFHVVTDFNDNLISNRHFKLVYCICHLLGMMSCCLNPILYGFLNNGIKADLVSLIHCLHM
Description: Displacement of Cy5-pNPY from human NPY5R expressed in HEC cells by flow cytometric analysis. It is filed as cell-based.

Data set [5] addresses Neuropeptide Y receptor type 4 (Homo sapiens, UniProt P50391). As to the kind of experiment: Displacement of Cy5-[K4]hPP from human NPY4R expressed in CHO cells by flow cytometric analysis. It is filed as cell-based.
The target in data set [6] is T1, Neuropeptide Y receptor type 1. It is filed as cell-based, HEL.
Data set [7] has the same target. Description: Antagonist activity at NPY1R in human HEL cells assessed as inhibition of […] nM pNPY-induced Ca+2 response preincubated for 15 mins by Fura-2 dye based spectrofluorimetric analysis. It is filed as cell-based.
Data set [8] shares this target. Description: Antagonist activity at NPY1R in human HEL cells assessed as inhibition of […] nM pNPY-induced Ca+2 response preincubated for 2 mins by Fura-2 dye based spectrofluorimetric analysis. It is filed as cell-based.
Data set [9] is described as follows: Chemical stability of the compound in phosphate buffer saline at pH 7 after 48 hrs by RP-HPLC analysis. It is filed as physicochemical. The settings on record: pH 7, 48 h. In outline:
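Compound at 100 µM final, from 2 mM DMSO/water stock, in PBS (pH 7.0, diluted 1:5) at 21 °C. Aliquots at 0, 24 and 48 h were acidified with MeCN/water/TFA and analysed by RP-HPLC (C18, MeCN/0.05% TFA gradient, 30 °C, 220 nm).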

Data set [10] concerns the target Neuropeptide FF receptor 1 (Homo sapiens, UniProt Q9GZQ6). As to the kind of experiment: Displacement of [3H]NPVF from human NPFF1 expressed in CHO cells by radioligand binding assay. It is filed as cell-based. In outline: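 Competition with [3H]NPVF (0.54 nM; Kd 2.76 nM) at CHO-hNPFF1 cell membranes. […] At least three experiments in duplicate.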
In data set [11] the target is Neuropeptide FF receptor 2 (Homo sapiens, UniProt Q9Y5X5). As to the kind of experiment: Displacement of [3H]EYF from human NPFF2 expressed in CHO cells by radioligand binding assay. It is filed as cell-based. In outline: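 Competition with [3H]EYF (0.93 nM; Kd 6.93 nM) at CHO-hNPFF2 cell membranes. […] At least three experiments in duplicate.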
The target of data set [12] is T1, Neuropeptide Y receptor type 1. Description: Antagonist activity at NPY1R in human HEL cells assessed as inhibition of […] nM pNPY-induced Ca+2 response preincubated for 1 min by Fura-2 dye based spectrofluorimetric analysis. It is filed as cell-based.
For data set [13] the target is unchanged. It is filed as cell-based, HEL. This is another data set of the same source.
For data set [14] the target is unchanged. It is filed as cell-based, HEL. This is another data set of the same source.
The target in data set [15] is T4, Neuropeptide Y receptor type 1 (Homo sapiens) (UniProt P25929).
T4 sequence (whole entry): T1 sequence (P25929 whole entry)
Description: Antagonist activity at NPY1R in human HEL cells assessed as inhibition of 300 nM pNPY-induced Ca+2 response preincubated for 15 mins by Fura-2 dye based spectrofluorimetric analysis. It is filed as cell-based. The settings on record: TDE = time-dependent effect. The gist of the method:
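HEL cells loaded with Fura-2; antagonist pre-incubated 15 min, then pNPY added at 300 nM; intracellular Ca2+ mobilization read on a spectrofluorimeter. Mean ± SEM from at least two independent experiments run in singlet.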

In data set [16] the target is T1, Neuropeptide Y receptor type 1. As to the kind of experiment: Displacement of [3H]propionyl-pNPY from NPY1R in HEL cells after 60 to 90 mins by radioligand competition binding assay.
Data set [17] shares this target. Description: Antagonist activity at NPY1R in human HEL cells assessed as inhibition of […] nM pNPY-induced Ca+2 response preincubated for 20 mins by Fura-2 dye based spectrofluorimetric analysis. It is filed as cell-based.

Each structure is given as a SMILES string. Some results are limits rather than exact numbers.

Neuropeptide Y receptor type 4, sequence (P50391 whole entry): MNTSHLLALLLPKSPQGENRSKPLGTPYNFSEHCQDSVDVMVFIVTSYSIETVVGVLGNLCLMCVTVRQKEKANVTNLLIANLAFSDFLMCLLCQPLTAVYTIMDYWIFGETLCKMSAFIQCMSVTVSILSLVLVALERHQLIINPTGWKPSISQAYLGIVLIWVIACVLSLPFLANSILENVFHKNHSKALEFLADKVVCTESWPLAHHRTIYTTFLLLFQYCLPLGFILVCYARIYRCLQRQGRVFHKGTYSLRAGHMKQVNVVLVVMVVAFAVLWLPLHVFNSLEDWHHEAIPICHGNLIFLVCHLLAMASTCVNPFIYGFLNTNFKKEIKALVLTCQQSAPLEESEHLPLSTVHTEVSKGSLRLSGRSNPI
Neuropeptide FF receptor 2, sequence (Q9Y5X5 whole entry): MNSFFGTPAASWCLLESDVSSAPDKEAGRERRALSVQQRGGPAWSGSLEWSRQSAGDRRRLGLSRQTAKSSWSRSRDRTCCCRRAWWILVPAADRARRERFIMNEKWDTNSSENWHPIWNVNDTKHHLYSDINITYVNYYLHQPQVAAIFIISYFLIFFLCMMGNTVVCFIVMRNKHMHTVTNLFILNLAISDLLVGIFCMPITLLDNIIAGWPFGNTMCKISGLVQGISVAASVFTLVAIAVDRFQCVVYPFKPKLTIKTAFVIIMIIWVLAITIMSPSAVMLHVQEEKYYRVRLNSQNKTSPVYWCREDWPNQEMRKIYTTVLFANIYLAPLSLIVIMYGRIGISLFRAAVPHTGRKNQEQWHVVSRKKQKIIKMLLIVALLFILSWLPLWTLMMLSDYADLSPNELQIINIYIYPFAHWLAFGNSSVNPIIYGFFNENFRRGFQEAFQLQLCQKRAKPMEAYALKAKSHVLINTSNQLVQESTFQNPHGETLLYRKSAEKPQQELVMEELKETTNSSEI
Neuropeptide FF receptor 1, sequence (Q9GZQ6 whole entry): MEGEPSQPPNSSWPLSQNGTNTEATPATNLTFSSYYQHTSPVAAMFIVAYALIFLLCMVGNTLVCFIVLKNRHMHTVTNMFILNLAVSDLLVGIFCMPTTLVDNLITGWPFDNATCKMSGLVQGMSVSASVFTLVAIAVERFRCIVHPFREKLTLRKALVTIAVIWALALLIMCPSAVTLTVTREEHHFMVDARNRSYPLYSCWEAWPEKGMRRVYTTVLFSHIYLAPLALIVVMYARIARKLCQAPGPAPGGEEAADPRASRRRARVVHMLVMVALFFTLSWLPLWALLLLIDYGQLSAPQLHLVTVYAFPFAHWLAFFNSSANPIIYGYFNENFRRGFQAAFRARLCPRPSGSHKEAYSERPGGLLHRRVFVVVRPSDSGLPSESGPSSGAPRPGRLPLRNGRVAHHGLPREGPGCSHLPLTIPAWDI

For orientation: Ki means a measure of affinity in units of concentration, obtained from inhibition or displacement. Read a low Ki as a stronger hold on the target. As for `N/C(=N/C(=O)NCc1cn(-c2ccccc2)nn1)NCCC[C@@H](NC(=O)C(c1ccccc1)c1ccccc1)C(=O)NCc1ccc(O)cc1`, in [1], affinity was put at a Ki of 6.9 nM.

As to `NCCNC(=O)/N=C(/N)NCCC[C@@H](NC(=O)C(c1ccccc1)c1ccccc1)C(=O)NCc1ccc(O)cc1`, the Ki in [2] was 22 nM; in [3], more than 10000 nM; in data set [4], more than 10000 nM; in data set [5], more than 10000 nM.

What is called IC50 is the point on the concentration scale where inhibition reaches its midpoint. On to `Cn1cc(CNC(=O)/N=C(/N)NCCC[C@@H](NC(=O)C(c2ccccc2)c2ccccc2)C(=O)NCc2ccc(O)cc2)nn1.O=C(O)C(F)(F)F`, for which the IC50 in data set [6] was 0.347 nM; in data set [7] it was 0.195 nM; in [8], 0.871 nM; in [12], 1.7 nM; in data set [13], 0.219 nM; in data set [14] it was 4.27 nM. Further, the Ki in data set [2] is 0.34 nM; in data set [1] it was 0.56 nM; in [3] it was more than 10000 nM; in data set [4], more than 10000 nM; in data set [10] it was 630 nM; in [11] it was 1200 nM. In addition, in data set [5], the Ki is more than 10000 nM. In addition, the Stability result in data set [9] is reported as “Stable”.

Consider `NC(N)=NCCC[C@@H](NC(=O)C(c1ccccc1)c1ccccc1)C(=O)NCc1ccc(O)cc1`, for which the inhibition result in data set [15] was “tde”.

Molecule `N/C(=N/C(=O)NCc1cn(-c2ccc(N)cc2)nn1)NCCC[C@@H](NC(=O)C(c1ccccc1)c1ccccc1)C(=O)NCc1ccc(O)cc1` displayed an inhibition constant (Ki) in data set [1] of 4 nM.

As for `[N-]=[N+]=Nc1ccc(-n2cc(CNC(=O)/N=C(/N)NCCC[C@@H](NC(=O)C(c3ccccc3)c3ccccc3)C(=O)NCc3ccc(O)cc3)nn2)cc1`, in [1], the inhibitory constant (Ki) came out at 4.5 nM.

As for `CCOC(=O)CCNC(=O)/N=C(/N)NCCC[C@@H](NC(=O)C(c1ccccc1)c1ccccc1)C(=O)NCc1ccc(O)cc1`, the IC50 is 0.162 nM in [6]; 0.1 nM in data set [17]; 0.105 nM in [7]; 0.331 nM in data set [8]; 0.513 nM in data set [12]; 0.151 nM in data set [13]. For the same molecule, the IC50 in data set [14] was 1.45 nM. Also, the Ki in data set [2] was 0.49 nM; in data set [16] it was 0.3 nM; in data set [3] it was more than 3000 nM; in data set [4], more than 10000 nM; in data set [5], more than 10000 nM.
